Laboratory results as given in ChEMBL document CHEMBL1126775, “A pharmacological, crystallographic, and quantum chemical study of new inotropic agents” (J Med Chem, 1993).

Key:
Cavia porcellus [1] = species on record: Cavia porcellus; assay: Inotropic effect in electrically driven left atrium from reserpine-treated guinea pig without 8-phenyl theophylline at the concentration of 2 x 10 e-3 M; assay type: functional, Cardiac atrium
Outline: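 Paced left atrium from reserpine-pretreated, tyramine-unresponsive guinea pigs (0.5 g load, 1.5 Hz, 3-ms pulses). Cumulative additions of agent, 5 min each, with no 8-phenyltheophylline present. Developed tension as % increase over control. Mean ± SEM of six assays from six experiments; Student's t test against the 8-phenyltheophylline-treated preparations.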

Cavia porcellus [2] = species on record: Cavia porcellus; assay: Effect on contractile force of spontaneously beating atria from reserpine treated guinea pigs at the concentration of 10 e-3 M; assay type: functional
Cavia porcellus [3] = species on record: Cavia porcellus; assay: Inotropic response in electrically driven left atrium from reserpine-treated guinea pig with 8-phenyl theophylline (10 e-5)at the concentration of 10 e-4 M; assay type: functional, Cardiac atrium
Outline: (§1)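 Guinea pigs pretreated with reserpine 2 mg/kg ip at 48 and 24 h before sacrifice; atria unresponsive to tyramine 2 μg/mL used. Left atrium paced at 1.5 Hz (3-ms square pulses, 10–20% above threshold, 0.5 g load). 8-Phenyltheophylline 10 μM preincubated 20 min after 90 min equilibration, then agents added cumulatively, 5 min each. Isometric developed tension as % over control; six assays from six experiments.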

Cavia porcellus [4] = species on record: Cavia porcellus; assay: Inotropic response in electrically driven left atrium from reserpine-treated guinea pig with VER (10 e-7) at the concentration of 10 e-3 M; assay type: functional, Cardiac atrium
Outline: (§2)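 Left atrium from reserpine-treated guinea pigs (2 mg/kg ip, 48 and 24 h prior; tyramine 2 μg/mL check), paced at 1.5 Hz with 3-ms pulses. Verapamil 0.1 μM added 10 min before cumulative agent additions (5 min each), after 90 min equilibration. Isometric developed tension as % increase over control; seven assays from seven experiments.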

Cavia porcellus [5] = species on record: Cavia porcellus; assay: Inotropic response in electrically driven left atrium from reserpine-treated guinea pig with 8-phenyl theophylline (10 e-5)at the concentration of 2 x 10 e-3 M; assay type: functional, Cardiac atrium; outline: as §1
Cavia porcellus [6] = species on record: Cavia porcellus; assay: Inotropic effect in electrically driven left atrium from reserpine-treated guinea pig at the concentration of 5 x 10 e-5 M; assay type: functional, Cardiac atrium
Outline: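 Atria from reserpine-pretreated guinea pigs (2 mg/kg ip, 48 and 24 h), tyramine-unresponsive only. Left atrium loaded 0.5 g, paced at 1.5 Hz with 3-ms square pulses at 10–20% above threshold. Equilibrated 90 min. Agents added cumulatively, 5 min per concentration. Isometric developed tension expressed as % increase over control.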

Cavia porcellus [7] = species on record: Cavia porcellus; assay: Inotropic response in electrically driven left atrium from reserpine-treated guinea pig without ADA at the concentration of 2 x 10 e-3 M; assay type: functional, Cardiac atrium
Outline: (§3)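 Control arm: electrically driven left atrium (1.5 Hz, 3-ms pulses, 0.5 g load) from guinea pigs given reserpine 2 mg/kg ip at 48 and 24 h, tyramine-unresponsive; no adenosine deaminase. Cumulative additions after 90 min equilibration, 5 min per concentration. Isometric developed tension, % over control; six assays from six experiments.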

Cavia porcellus [8] = species on record: Cavia porcellus; assay: Inotropic response in electrically driven left atrium from reserpine-treated guinea pig with ADA (2 units/ml) at the concentration of 10 e-5 M; assay type: functional, Cardiac atrium
Outline: (§4)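 Reserpinized guinea pigs (2 mg/kg ip, 48 and 24 h before death), tyramine-unresponsive atria. Electrically driven left atrium (1.5 Hz, 3-ms pulses, 0.5 g load) preincubated 20 min with adenosine deaminase after 90 min equilibration. Agents added cumulatively, 5 min per concentration. Developed tension recorded isometrically, % increase over control or % inhibition; six assays from six experiments, Student's t test.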

Cavia porcellus [9] = species on record: Cavia porcellus; assay: Inotropic response in electrically driven left atrium from reserpine-treated guinea pig with 8-phenyl theophylline (10 e-5) at the concentration of 10 e-5 M; assay type: functional, Cardiac atrium; outline: as §1
Cavia porcellus [10] = species on record: Cavia porcellus; assay: Effect on contractile force of spontaneously beating atria from reserpine treated guinea pigs at the concentration of 10 e-4 M; assay type: functional
Cavia porcellus [11] = species on record: Cavia porcellus; assay: Effect on frequency rate of spontaneously beating atria from reserpine treated guinea pigs at the concentration of 5 x 10 e-4 M; assay type: functional
Cavia porcellus [12] = species on record: Cavia porcellus; assay: Inotropic response in electrically driven left atrium from reserpine-treated guinea pig without ADA at the concentration of 5 x 10 e-4 M; assay type: functional, Cardiac atrium; outline: as §3
Cavia porcellus [13] = species on record: Cavia porcellus; assay: Inotropic response in electrically driven left atrium from reserpine-treated guinea pig with 8-phenyl theophylline (10 e-5)at the concentration of 5 x 10 e-4 M; assay type: functional, Cardiac atrium; outline: as §1
Cavia porcellus [14] = species on record: Cavia porcellus; assay: Inotropic response in electrically driven left atrium from reserpine-treated guinea pig without ADA at the concentration of 10 e-4 M; assay type: functional, Cardiac atrium; outline: as §3
Cavia porcellus [15] = species on record: Cavia porcellus; assay: Inotropic response in electrically driven left atrium from reserpine-treated guinea pig with 8-phenyl theophylline (10 e-5)at the concentration of 10 e-3 M; assay type: functional, Cardiac atrium; outline: as §1
Cavia porcellus [16] = species on record: Cavia porcellus; assay: Inotropic response in electrically driven left atrium from reserpine-treated guinea pig with VER (10 e-7) at the concentration of 5 x 10 e-4 M; assay type: functional, Cardiac atrium; outline: as §2
Cavia porcellus [17] = species on record: Cavia porcellus; assay: Inotropic response in electrically driven left atrium from reserpine-treated guinea pig with ADA (2 units/ml) at the concentration of 10 e-3 M; assay type: functional, Cardiac atrium; outline: as §4
Cavia porcellus [18] = species on record: Cavia porcellus; assay: Inotropic response in electrically driven left atrium from reserpine-treated guinea pig with 8-phenyl theophylline (10 e-5)at the concentration of 5 x 10 e-5 M; assay type: functional, Cardiac atrium; outline: as §1
Cavia porcellus [19] = species on record: Cavia porcellus; assay: Inotropic response in electrically driven left atrium from reserpine-treated guinea pig with 8-pH (10 e-5)at the concentration of 5 x 10 e-4 M; assay type: functional, Cardiac atrium; outline: as §1
Cavia porcellus [20] = species on record: Cavia porcellus; assay: Inotropic response in electrically driven left atrium from reserpine-treated guinea pig with 8-pH (10 e-5)at the concentration of 5 x 10 e-5 M; assay type: functional, Cardiac atrium; outline: as §1
Cavia porcellus [21] = species on record: Cavia porcellus; assay: Inotropic response in electrically driven left atrium from reserpine-treated guinea pig with ADA (2 units/ml) at the concentration of 10 e-5 M (% inhibition of contractile response) (p<0.001); assay type: functional, Cardiac atrium
Cavia porcellus [22] = species on record: Cavia porcellus; assay: Inotropic response in electrically driven left atrium from reserpine-treated guinea pig with 8-pH (10 e-5)at the concentration of 10 e-4 M; assay type: functional, Cardiac atrium; outline: as §1
Cavia porcellus [23] = species on record: Cavia porcellus; assay: Inotropic response in electrically driven left atrium from reserpine-treated guinea pig with 8-pH (10 e-5)at the concentration of 10 e-5 M; assay type: functional, Cardiac atrium; outline: as §1
Cavia porcellus [24] = species on record: Cavia porcellus; assay: Inotropic response in electrically driven left atrium from reserpine-treated guinea pig with 8-pH (10 e-5)at the concentration of 10 e-3 M; assay type: functional, Cardiac atrium; outline: as §1
Cavia porcellus [25] = species on record: Cavia porcellus; assay: Inotropic response in electrically driven left atrium from reserpine-treated guinea pig with 8-pH (10 e-5)at the concentration of 2 x 10 e-3 M; assay type: functional, Cardiac atrium; outline: as §1

CC1CC(=O)c2ccc(O)nc2C1 (stereo not given)
Increase (Cavia porcellus [1]): 87.6%
Increase (Cavia porcellus [2]): 46.09%
Increase (Cavia porcellus [3]): 8.67%
Increase (Cavia porcellus [4]): 23.78%
Increase (Cavia porcellus [5]): 52.56%
Increase (Cavia porcellus [6]): 19.17%
Increase (Cavia porcellus [7]): 67.12%
Increase (Cavia porcellus [8]): 2.48%
Increase (Cavia porcellus [9]): 0.29%
Increase (Cavia porcellus [10]): 28.89%
Increase (Cavia porcellus [11]): 13.45%
Increase (Cavia porcellus [12]): 36.16%
Increase (Cavia porcellus [13]): 15.18%
Increase (Cavia porcellus [14]): 27.6%
Increase (Cavia porcellus [15]): 25.45%
Increase (Cavia porcellus [16]): 14.7%
Increase (Cavia porcellus [17]): 20.63%
Increase (Cavia porcellus [18]): 3.95%

CC(=O)c1cc(C#N)c(O)nc1C
Increase (Cavia porcellus [1]): 62.73%
Increase (Cavia porcellus [19]): 40.37%
Increase (Cavia porcellus [2]): 65.35%
Increase (Cavia porcellus [4]): 66.4%
Increase (Cavia porcellus [20]): 11.59%
Increase (Cavia porcellus [6]): 25.17%
Increase (Cavia porcellus [7]): 84.6%
Increase (Cavia porcellus [21]): 3.42%
Increase (Cavia porcellus [22]): 23.03%
Increase (Cavia porcellus [23]): 7.75%
Increase (Cavia porcellus [10]): 35.57%
Increase (Cavia porcellus [11]): 11.61%
Increase (Cavia porcellus [24]): 50.44%
Increase (Cavia porcellus [14]): 12.61%
Increase (Cavia porcellus [25]): 58.97%
Increase (Cavia porcellus [16]): 55.47%
Increase (Cavia porcellus [17]): 37.93%
